How the values were obtained:
[1] = biological target: T1, Alpha-1D adrenergic receptor (Rattus norvegicus, UniProt P23944); test: Vasorelaxation of phenylephrine-stimulated Wistar rat aorta contraction; type: functional, tissue-based
T1 sequence (P23944 whole entry): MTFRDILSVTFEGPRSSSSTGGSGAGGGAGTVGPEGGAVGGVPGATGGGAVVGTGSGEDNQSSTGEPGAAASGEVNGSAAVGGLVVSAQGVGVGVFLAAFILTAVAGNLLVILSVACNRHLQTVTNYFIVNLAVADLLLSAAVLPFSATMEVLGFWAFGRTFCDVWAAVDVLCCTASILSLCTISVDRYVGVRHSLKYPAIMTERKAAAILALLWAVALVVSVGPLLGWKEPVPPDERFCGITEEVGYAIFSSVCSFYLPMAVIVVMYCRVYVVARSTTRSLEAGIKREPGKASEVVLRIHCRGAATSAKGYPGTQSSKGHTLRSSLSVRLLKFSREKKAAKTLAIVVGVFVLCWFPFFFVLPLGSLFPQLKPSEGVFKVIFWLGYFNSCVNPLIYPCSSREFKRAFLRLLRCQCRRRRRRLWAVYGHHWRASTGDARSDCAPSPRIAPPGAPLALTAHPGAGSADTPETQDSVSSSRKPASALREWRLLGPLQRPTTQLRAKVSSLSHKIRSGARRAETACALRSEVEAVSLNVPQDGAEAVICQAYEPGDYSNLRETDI
Summary of the method: (§1)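 Isolated rat aorta rings equilibrated 1 h at 2 g resting tension in Krebs solution, changed periodically. Contracted with 10^-5 M phenylephrine; at steady maximal contraction compounds added progressively over 30 min up to 10^-5 M or 10^-4 M. Responses read after 30 min as % relaxation of PE contraction; EC50 calculated when relaxation exceeded 60%.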

[2] = biological target: T2, Alpha-1A adrenergic receptor (Rattus norvegicus, UniProt P43140); test: Vasorelaxation of noradrenaline-stimulated Wistar rat vas deferens contraction; type: functional, tissue-based
T2 sequence (P43140 whole entry): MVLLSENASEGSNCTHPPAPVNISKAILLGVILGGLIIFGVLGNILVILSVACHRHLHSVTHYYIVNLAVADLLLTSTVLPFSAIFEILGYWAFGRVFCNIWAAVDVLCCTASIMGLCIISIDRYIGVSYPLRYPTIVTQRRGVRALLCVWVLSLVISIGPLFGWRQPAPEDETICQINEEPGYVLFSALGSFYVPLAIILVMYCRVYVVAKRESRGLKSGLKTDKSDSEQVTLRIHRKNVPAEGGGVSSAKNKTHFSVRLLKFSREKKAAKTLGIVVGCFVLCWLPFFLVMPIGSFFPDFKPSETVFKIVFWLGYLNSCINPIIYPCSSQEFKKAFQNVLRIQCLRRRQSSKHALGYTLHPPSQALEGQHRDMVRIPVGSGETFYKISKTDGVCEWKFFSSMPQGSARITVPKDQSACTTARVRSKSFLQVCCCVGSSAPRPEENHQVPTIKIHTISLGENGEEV
Summary of the method: (§2)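 Wistar rat vas deferens cleaned of connective tissue, held in Krebs–Henseleit at 37 °C, 95% O2–5% CO2, 1 g resting tension. Control noradrenaline concentration–response curve obtained, tissue then equilibrated with a fixed compound concentration for at least 30 min before a second NA curve. Time-matched controls; responses as % of control maximum; means ± SE.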

[3] = biological target: T3, Alpha-1D adrenergic receptor (Rattus norvegicus) (UniProt P23944); test: Inhibition of phenylephrine-stimulated Wistar rat aorta contraction at 10 uM; type: functional, tissue-based; parameters: scale not given: the % may be the effect or the level left; summary of the method: as §1
T3 sequence (whole entry): T1 sequence (P23944 whole entry)

[4] = biological target: T4, Alpha-1A adrenergic receptor (Rattus norvegicus) (UniProt P43140); test: Inhibition of noradrenaline-stimulated Wistar rat vas deferens contraction at 1 uM; type: functional; summary of the method: as §2
T4 sequence (whole entry): T2 sequence (P43140 whole entry)

[5] = biological target: T4, Alpha-1A adrenergic receptor (Rattus norvegicus); test: Inhibition of noradrenaline-stimulated Wistar rat vas deferens contraction at 10 uM; type: functional; summary of the method: as §2
[6] = biological target: T4, Alpha-1A adrenergic receptor (Rattus norvegicus); test: Affinity to Adrenergic alpha-1A receptor in Wistar rat vas deferens; type: tissue-based; summary of the method: as §2
[7] = biological target: T3, Alpha-1D adrenergic receptor (Rattus norvegicus); test: Affinity to Adrenergic Alpha-1D receptor in Wistar rat aorta; type: tissue-based
Summary of the method: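 Rat aorta rings stabilised, then cumulative vasoconstrictor additions until plateau; contraction as % of control response. Protocol repeated after 30 min compound incubation.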

[8] = biological target: T5, Alpha-1B adrenergic receptor (Rattus norvegicus) (UniProt P15823); test: Affinity to Adrenergic alpha-1B receptor in Wistar rat spleen; type: tissue-based
T5 sequence (whole entry): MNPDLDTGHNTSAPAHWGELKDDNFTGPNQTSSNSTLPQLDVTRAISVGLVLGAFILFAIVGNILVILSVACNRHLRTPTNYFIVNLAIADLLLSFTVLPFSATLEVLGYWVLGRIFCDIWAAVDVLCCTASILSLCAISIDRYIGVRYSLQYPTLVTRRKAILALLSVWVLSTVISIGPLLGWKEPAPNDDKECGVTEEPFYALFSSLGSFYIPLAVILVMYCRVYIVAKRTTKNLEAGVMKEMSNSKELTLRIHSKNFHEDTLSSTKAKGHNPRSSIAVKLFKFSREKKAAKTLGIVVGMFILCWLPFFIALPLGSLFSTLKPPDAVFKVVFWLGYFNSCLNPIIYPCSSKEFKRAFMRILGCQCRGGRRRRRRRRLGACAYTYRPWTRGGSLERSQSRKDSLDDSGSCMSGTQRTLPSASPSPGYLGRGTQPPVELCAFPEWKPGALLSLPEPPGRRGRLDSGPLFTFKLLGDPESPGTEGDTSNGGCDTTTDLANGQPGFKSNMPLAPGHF
Summary of the method: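 Longitudinal rat spleen strips at 1 g tension in Krebs, 37 °C. After stabilisation, single 10^-4 M phenylephrine dose, washout, then PE dose–response curves on two separate strips, control and after 30 min incubation with compound. Values as % of the first PE response.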

[9] = biological target: T3, Alpha-1D adrenergic receptor (Rattus norvegicus); test: Inhibition of phenylephrine-stimulated Wistar rat aorta contraction at 100 uM; type: functional, tissue-based; parameters: scale not given: the % may be the effect or the level left; summary of the method: as §1

Compound	EC50 [1] [µM]	Activity [3] [%]	other results
O=c1[nH]nc(Cc2ccc(Cl)cc2)c2ccccc12	0.79		EC50 [2]: 3.9 µM
C=CCn1nc(Cc2ccc(OC)c(OC)c2)c2ccccc2c1=O	9.8		
COc1ccc(Cc2nnc(O)c3ccccc23)cc1OC	3.7	83.8	
CCn1nc(Cc2ccc(Cl)cc2)c2ccccc2c1=O	1.3		
COc1ccc(Cc2nn(C)c(=O)c3ccccc23)cc1OC	2.2	67.7	
Cn1nc(Cc2ccc(Cl)cc2)c2ccccc2c1=O	0.43	99.3	inhibition [4]: 61.5%; inhibition [5]: 95.4%; pD'2 [6]: 6.1; pD'2 [7]: 5.4; EC50 [2]: 0.81 µM; pD'2 [8]: 5.55
Cn1nc(Cc2ccccc2)c2ccccc2c1=O	≤ 10	55.7	inhibition [4]: 36.6%; inhibition [5]: 98.8%; pD'2 [6]: 5.8; EC50 [2]: 1.5 µM
Cn1nc(Cc2ccc3ccccc3c2)c2ccccc2c1=O	> 10	44.6	
CCn1nc(Cc2ccc(SC)cc2)c2ccccc2c1=O	> 100		
Cn1nc(Cc2ccc(Cl)c(Cl)c2)c2ccccc2c1=O	4.9	60.3	
Cn1nc(Cc2ccc(Cl)cc2Cl)c2ccccc2c1=O	1.2	80.7	
COc1ccc(Cc2nn(-c3ccc(Br)cc3)c(=O)c3ccccc23)cc1OC	> 100		
O=c1[nH]nc(Cc2ccccc2)c2ccccc12	≤ 10	53	
Cn1nc(Cc2ccccc2Cl)c2ccccc2c1=O	1.4	84	
O=c1c2ccccc2c(Cc2ccc(Cl)cc2)nn1-c1ccc(Br)cc1	> 30		
Oc1nnc(Cc2ccc(Cl)cc2Cl)c2ccccc12	< 10	61.3	
COc1cc(Cc2nnc(O)c3ccccc23)cc(OC)c1OC	> 100		Activity [9]: 34.3%
COc1ccc(Cc2nn(C(C)(C)C)c(=O)c3ccccc23)cc1OC	10		
COc1ccc(Cc2nn(-c3ccc([N+](=O)[O-])cc3)c(=O)c3ccccc23)cc1OC	> 100		
COc1cc(Cc2nn(C)c(=O)c3ccccc23)cc(OC)c1OC	> 10	16.7	
Oc1nnc(Cc2ccc3c(c2)OCO3)c2ccccc12	2.9	86.7	inhibition [4]: 24.3%; inhibition [5]: 78.8%; pD'2 [6]: 5.5; EC50 [2]: 3 µM
O=c1c2ccccc2c(Cc2ccc(Cl)cc2)nn1-c1ccccc1	> 100		
COc1ccc(Cc2nnc(O)c3ccccc23)cc1	> 10		Activity [9]: 39.3%
COc1ccc(Cc2nn(-c3ccccc3)c(=O)c3ccccc23)cc1OC	> 100		
COc1ccc(CCc2cc(O)cc(OC)c2C(=O)O)cc1			Activity [9]: 34%
Oc1nnc(Cc2ccc(Cl)cc2)c2ccccc12		89.9	inhibition [4]: 16.3%; inhibition [5]: 76.3%; pD'2 [6]: 5.4

Compound	EC50 [1] [µM]	Activity [3] [%]	other results
CSc1ccc(Cc2nn(-c3ccc([N+](=O)[O-])cc3)c(=O)c3ccccc23)cc1	> 100		
CSc1ccc(Cc2nnc(O)c3ccccc23)cc1		66	
COc1ccc(Cc2nn(C)c(=O)c3ccccc23)cc1	< 100		Activity [9]: 61.6%
CSc1ccc(Cc2nn(C(C)(C)C)c(=O)c3ccccc23)cc1	> 100		
CSc1ccc(Cc2n[nH]c(=O)c3ccccc23)cc1	5.5		
O=c1c2ccccc2c(Cc2ccc(Cl)cc2)nn1-c1ccc([N+](=O)[O-])cc1	29		
CCn1nc(Cc2ccc(OC)c(OC)c2)c2ccccc2c1=O	5.3		
C=CCn1nc(Cc2ccc(Cl)cc2)c2ccccc2c1=O	2.6		inhibition [4]: 16.9%; inhibition [5]: 70.4%; pD'2 [6]: 5.4; EC50 [2]: 4.4 µM
Cn1nc(Cc2ccc3c(c2)OCO3)c2ccccc2c1=O	0.93	90.2	
CC(C)(C)n1nc(Cc2ccc(Cl)cc2)c2ccccc2c1=O	> 100		
Oc1nnc(Cc2ccc(Cl)c(Cl)c2)c2ccccc12	≤ 10	53.8	
Cn1nc(Cc2cccc3ccccc23)c2ccccc2c1=O	14	39.8	
CSc1ccc(Cc2nn(-c3ccc(Br)cc3)c(=O)c3ccccc23)cc1	> 100		
Oc1nnc(Cc2ccccc2Cl)c2ccccc12	1.9	76.3	
CCCCn1nc(Cc2ccc(SC)cc2)c2ccccc2c1=O	> 100		
Oc1nnc(Cc2cccc3ccccc23)c2ccccc12	4.4	79.2	
C=CCn1nc(Cc2ccc(SC)cc2)c2ccccc2c1=O	> 100		
CSc1ccc(Cc2nn(-c3ccccc3)c(=O)c3ccccc23)cc1	> 100		
CCCCn1nc(Cc2ccc(Cl)cc2)c2ccccc2c1=O	> 100		
Oc1nnc(Cc2ccc3ccccc3c2)c2ccccc12	> 10	43.9	
COc1ccc(CC(=O)c2ccccc2C(=O)N2CCCCC2)cc1OC		30	
OC1(Cc2ccc3c(c2)OCO3)c2ccccc2C2=NCCN21 (stereo unspecified)		47	
COc1ccc(CCc2cc(O)cc(OC)c2C(=O)N2CCCCC2)cc1			Activity [9]: 51%
CSc1ccc(Cc2nn(C)c(=O)c3ccccc23)cc1	0.93	87.2	
CCCCn1nc(Cc2ccc(OC)c(OC)c2)c2ccccc2c1=O	5.4		
COc1ccc(C(=O)C(=O)c2ccccc2C(=O)N2CCCCC2)cc1OC		70	

Reference: ChEMBL document CHEMBL1147016, “Vasorelaxant activity of phthalazinones and related compounds” (Bioorg Med Chem Lett, 2006)
